Results: ChEMBL document CHEMBL1156486, “Discovery and characterization of a novel inhibitor of matrix metalloprotease-13 that reduces cartilage damage in vivo without joint fibroplasia side effects” (J Biol Chem, 2007)
Values belong to the molecule of their own block, whether it stands above or below them.

Legend:
Matrilysin = biological target: T1, Matrilysin (Homo sapiens, UniProt P09237); test: Inhibition of MMP7
T1 sequence (P09237 whole entry): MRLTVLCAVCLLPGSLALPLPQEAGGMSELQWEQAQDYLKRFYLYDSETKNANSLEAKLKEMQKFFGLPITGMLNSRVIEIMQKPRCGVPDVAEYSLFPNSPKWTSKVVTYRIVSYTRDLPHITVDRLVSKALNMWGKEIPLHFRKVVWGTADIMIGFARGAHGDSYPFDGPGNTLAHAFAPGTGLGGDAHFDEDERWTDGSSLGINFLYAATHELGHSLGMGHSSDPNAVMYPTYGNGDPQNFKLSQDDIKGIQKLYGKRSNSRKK
In short: (§1)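 Buffer: 50 mM Hepes pH 7.0, 10 mM CaCl2, 1 mM DTNB, 0.005% Brij 35, 1% final DMSO. […] Initial rate read as A412 increase at 25 °C. At least triplicate inhibitor titrations. % of control activity fit to a sloped IC50 equation.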

[1] = biological target: Macrophage metalloelastase (Homo sapiens, UniProt P39900); test: Inhibition of MMP12 catalytic domain; in short: as §1
Sequence of Macrophage metalloelastase (P39900 whole entry, the tested form may be a part): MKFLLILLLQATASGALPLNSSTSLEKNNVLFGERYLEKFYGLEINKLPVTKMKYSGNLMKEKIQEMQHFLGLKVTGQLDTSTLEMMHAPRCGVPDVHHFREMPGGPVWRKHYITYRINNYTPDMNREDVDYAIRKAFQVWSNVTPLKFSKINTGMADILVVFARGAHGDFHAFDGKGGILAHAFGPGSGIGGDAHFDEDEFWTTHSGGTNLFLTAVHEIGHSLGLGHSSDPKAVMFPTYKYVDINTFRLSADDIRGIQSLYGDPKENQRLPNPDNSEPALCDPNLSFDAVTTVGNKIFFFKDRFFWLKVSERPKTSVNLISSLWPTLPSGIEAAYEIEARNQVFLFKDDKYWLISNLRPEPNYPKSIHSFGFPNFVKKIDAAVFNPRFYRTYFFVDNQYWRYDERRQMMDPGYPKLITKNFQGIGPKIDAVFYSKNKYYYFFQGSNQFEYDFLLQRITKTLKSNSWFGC

[2] = biological target: 72 kDa type IV collagenase (Homo sapiens, UniProt P08253); test: Inhibition of MMP2
Sequence of 72 kDa type IV collagenase (P08253 whole entry, the tested form may be a part): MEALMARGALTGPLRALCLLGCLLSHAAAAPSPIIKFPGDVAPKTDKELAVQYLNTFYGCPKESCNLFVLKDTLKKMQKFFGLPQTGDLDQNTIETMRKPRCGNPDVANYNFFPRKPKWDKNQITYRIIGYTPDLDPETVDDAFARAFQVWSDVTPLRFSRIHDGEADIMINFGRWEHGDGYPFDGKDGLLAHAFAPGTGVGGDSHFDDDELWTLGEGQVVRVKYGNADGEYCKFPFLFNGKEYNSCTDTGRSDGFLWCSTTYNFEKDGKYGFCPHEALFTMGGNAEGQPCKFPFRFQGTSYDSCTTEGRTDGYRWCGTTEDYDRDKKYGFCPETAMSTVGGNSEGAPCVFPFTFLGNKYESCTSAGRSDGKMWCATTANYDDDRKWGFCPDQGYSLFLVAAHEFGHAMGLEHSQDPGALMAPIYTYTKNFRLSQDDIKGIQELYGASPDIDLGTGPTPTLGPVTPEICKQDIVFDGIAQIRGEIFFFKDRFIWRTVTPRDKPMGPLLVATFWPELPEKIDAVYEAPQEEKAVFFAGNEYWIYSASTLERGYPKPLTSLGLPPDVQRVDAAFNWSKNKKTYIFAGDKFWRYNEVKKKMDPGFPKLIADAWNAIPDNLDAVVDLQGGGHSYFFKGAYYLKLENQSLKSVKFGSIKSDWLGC

[3] = biological target: T2, Matrix metalloproteinase-17 (Homo sapiens, UniProt Q9ULZ9); test: Inhibition of MMP17 catalytic domain; in short: as §1
T2 sequence (Q9ULZ9 whole entry): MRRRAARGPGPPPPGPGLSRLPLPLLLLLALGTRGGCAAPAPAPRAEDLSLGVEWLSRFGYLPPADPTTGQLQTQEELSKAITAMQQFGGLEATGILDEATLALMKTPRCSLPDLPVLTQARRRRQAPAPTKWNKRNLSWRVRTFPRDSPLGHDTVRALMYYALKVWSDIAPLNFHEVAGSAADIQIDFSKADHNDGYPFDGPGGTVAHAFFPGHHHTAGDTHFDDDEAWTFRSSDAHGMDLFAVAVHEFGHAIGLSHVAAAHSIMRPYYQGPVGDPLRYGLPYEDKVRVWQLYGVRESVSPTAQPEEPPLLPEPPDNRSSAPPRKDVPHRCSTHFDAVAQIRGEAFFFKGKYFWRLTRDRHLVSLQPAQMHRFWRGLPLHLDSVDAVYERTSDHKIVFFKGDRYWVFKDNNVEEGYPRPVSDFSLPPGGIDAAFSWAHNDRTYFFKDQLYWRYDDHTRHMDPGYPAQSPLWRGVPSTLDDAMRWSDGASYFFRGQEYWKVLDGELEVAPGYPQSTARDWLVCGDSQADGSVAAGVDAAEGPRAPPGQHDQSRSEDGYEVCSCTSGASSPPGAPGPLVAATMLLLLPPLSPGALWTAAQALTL

[4] = biological target: Matrix metalloproteinase-9 (Homo sapiens, UniProt P14780); test: Inhibition of MMP9
Sequence of Matrix metalloproteinase-9 (P14780 whole entry): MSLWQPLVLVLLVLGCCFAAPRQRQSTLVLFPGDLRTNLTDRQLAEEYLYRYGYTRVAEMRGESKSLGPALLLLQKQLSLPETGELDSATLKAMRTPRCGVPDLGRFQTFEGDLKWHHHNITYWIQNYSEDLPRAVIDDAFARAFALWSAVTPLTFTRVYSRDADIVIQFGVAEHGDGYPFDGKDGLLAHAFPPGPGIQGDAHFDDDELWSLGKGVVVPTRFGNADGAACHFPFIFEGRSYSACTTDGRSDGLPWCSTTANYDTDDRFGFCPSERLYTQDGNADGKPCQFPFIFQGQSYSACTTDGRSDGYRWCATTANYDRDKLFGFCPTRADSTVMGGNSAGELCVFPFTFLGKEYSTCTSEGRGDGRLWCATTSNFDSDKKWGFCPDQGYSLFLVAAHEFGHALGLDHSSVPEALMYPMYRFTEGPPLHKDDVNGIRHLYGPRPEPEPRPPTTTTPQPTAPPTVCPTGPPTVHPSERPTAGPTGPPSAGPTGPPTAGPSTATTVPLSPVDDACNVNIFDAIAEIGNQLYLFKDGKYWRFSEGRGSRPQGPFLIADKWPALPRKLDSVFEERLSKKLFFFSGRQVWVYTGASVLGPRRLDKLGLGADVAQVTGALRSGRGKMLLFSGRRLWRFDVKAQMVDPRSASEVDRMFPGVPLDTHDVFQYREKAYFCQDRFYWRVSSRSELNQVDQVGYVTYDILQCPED

Interstitial collagenase = biological target: T3, Interstitial collagenase (Homo sapiens, UniProt P03956); test: Inhibition of MMP1
T3 sequence (P03956 whole entry): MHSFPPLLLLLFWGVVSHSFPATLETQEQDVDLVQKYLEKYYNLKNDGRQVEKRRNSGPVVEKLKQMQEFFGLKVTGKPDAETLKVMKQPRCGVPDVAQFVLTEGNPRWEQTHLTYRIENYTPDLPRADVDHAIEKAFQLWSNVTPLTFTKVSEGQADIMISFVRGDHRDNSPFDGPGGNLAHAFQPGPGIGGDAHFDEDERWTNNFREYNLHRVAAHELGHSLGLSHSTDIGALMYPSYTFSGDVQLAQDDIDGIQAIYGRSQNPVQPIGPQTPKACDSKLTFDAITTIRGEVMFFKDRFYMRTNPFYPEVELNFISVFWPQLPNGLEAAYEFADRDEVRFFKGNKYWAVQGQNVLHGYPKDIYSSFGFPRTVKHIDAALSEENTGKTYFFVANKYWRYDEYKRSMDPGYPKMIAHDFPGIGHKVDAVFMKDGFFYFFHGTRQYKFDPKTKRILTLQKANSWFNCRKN

Stromelysin-1 = Stromelysin-1 (Homo sapiens, UniProt P08254); test: Inhibition of MMP3 catalytic domain; in short: as §1
Sequence of Stromelysin-1 (P08254 whole entry, the tested form may be a part): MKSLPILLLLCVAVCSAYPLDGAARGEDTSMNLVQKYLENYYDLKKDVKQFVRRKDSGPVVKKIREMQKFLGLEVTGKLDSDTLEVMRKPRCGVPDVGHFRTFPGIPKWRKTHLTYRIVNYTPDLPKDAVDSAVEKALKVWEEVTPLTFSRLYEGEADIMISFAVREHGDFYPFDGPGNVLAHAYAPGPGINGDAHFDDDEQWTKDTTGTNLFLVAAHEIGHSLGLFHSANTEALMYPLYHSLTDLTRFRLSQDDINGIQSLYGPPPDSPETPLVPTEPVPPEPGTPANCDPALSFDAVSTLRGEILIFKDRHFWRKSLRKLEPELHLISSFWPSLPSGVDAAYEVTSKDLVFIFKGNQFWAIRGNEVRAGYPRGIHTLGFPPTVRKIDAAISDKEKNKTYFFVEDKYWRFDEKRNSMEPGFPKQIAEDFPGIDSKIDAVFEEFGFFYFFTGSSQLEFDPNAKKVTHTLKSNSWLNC

[5] = biological target: Matrix metalloproteinase-14 (Homo sapiens, UniProt P50281); test: Inhibition of MMP14 catalytic domain; in short: as §1
Neutrophil collagenase = Neutrophil collagenase (Homo sapiens, UniProt P22894); test: Inhibition of MMP8 catalytic domain
Sequence of Neutrophil collagenase (P22894 whole entry, the tested form may be a part): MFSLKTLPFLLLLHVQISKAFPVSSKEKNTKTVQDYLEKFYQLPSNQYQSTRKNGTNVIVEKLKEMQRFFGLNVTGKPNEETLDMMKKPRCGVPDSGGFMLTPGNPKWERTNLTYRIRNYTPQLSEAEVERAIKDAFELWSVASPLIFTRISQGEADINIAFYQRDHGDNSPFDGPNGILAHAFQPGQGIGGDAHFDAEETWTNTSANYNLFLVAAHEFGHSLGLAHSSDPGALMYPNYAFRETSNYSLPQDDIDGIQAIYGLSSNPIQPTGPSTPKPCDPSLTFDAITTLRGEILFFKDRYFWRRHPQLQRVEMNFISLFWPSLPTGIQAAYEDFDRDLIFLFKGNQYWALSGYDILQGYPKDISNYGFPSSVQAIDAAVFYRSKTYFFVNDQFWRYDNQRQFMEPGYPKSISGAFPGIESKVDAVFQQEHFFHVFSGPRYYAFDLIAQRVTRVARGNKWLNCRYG

Rattus norvegicus = test: Toxicity in Sprague-Dawley rat model of musculoskeletal syndrome side effect assessed as induction of joint fibroplasia at 2000 mg/kg/day, po after 14 days; format: organism-based; design: route oral; settings: in vivo, 336 h
In short: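 Sprague-Dawley rats (6/sex) given vehicle or 2000 mg/kg/day orally for 14 days; a non-selective hydroxamate MMP inhibitor at 2000 mg/kg/day as positive control. Calcaneon tendon and femorotibial, tibiotarsal, humeroradial joints taken bilaterally; femorotibial joints formalin-fixed, decalcified, H&E-stained, examined by light microscopy for fibroplasia.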

[6] = Drug level in Sprague-Dawley rat model of musculoskeletal syndrome side effect at 2000 mg/kg/day, po after 14 days; format: ADME, organism-based; design: route oral; settings: in vivo
[7] = tested on: O=C(OCc1ccccc1)c1cn2c(=O)n(Cc3ccccc3)c(=O)cc2s1; settings: Homo sapiens

IC50 (Matrilysin): > 100 µM
IC50 [1]: > 100 µM
IC50 [2]: > 100 µM
IC50 [3]: > 100 µM
IC50 [4]: > 100 µM
IC50 (Interstitial collagenase): > 100 µM
IC50 (Stromelysin-1): > 100 µM
IC50 [5]: > 100 µM
IC50 (Neutrophil collagenase): > 100 µM
Molecule: O=C(OCc1ccccc1)c1cn2c(=O)n(Cc3ccccc3)c(=O)cc2s1

Molecule: CC(C)[C@@H](NS(=O)(=O)c1ccc(-c2ccc(Br)cc2)cc1)C(=O)NO
Activity (Rattus norvegicus): Toxic
AUC at 336 h [6]: 94000 ng·h/mL

Molecule: Collagenase 3 (Homo sapiens) (from UniProt P45452)
Km [7]: 48 µM
